# Screening data: PubChem BioAssay, Sanford-Burnham Center for Chemical Genomics
# CCR6 antag: CCR6 (human) receptor antagonism. P51684. CHO-K1 CCR6 PathHunter beta-arrestin, luminescence, CCL20-stimulated. inhibition, % at 20 µM. 340,000 compounds, 0.49% hits. AID 493098;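 active = compounds whose inhibition of the agonist-driven luminescence signal at 20 µM reaches about 50%, limit read from the data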;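 also: cells stimulated with CCL20 at 14 nM final; plate controls were DMSO with CCL20 for no effect and DMSO without agonist for full effect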
# Target sequence (P51684 whole entry, looked up): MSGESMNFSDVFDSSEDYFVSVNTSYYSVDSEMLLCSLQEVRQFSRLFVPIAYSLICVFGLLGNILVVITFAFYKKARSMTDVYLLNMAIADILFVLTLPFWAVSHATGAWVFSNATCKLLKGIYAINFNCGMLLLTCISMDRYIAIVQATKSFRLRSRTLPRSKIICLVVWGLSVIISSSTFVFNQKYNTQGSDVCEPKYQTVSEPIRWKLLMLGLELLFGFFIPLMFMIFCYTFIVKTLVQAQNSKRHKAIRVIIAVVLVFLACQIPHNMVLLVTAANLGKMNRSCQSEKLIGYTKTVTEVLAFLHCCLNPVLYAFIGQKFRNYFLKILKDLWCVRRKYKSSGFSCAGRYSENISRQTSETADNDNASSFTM
# iPSC survival up: increases survival of single human iPS cells; hiPSC single-cell survival, ATPlite luminescence; 100% = ROCK inhibitor wells, 0% = DMSO; survival enhancement, % at 20 µM; 360,000 compounds, 0.044% hits; in the data active = survival enhancement above about 18%;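 also: cells exposed to compounds for 16 hours before the ATP read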
# EBI2 block: EBI2 (human) antagonism; P32249; AID 651636; EBI2 beta-arrestin recruitment, luminescence, 7a,25-OHC stimulated; 360,000 compounds, 0.81% hits; inhibition, % at 5 µM; in the data active = inhibition above about 38%;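 also: enzyme fragment complementation signal reports receptor beta-arrestin coupling in cells; 0% = agonist plus DMSO wells and 100% = wells without agonist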
# CXCR6 inh: inhibitors of human CXCR6 receptor; O00574; 360,000 compounds, 0.36% hits; CHO-K1 PathHunter CXCR6 beta-arrestin, luminescence; inhibition, % at 20 µM; in the data active = inhibition above about 34%, passing the limit was not always enough;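 also: antagonist mode with CXCL16 agonist at 10 nM final; 0% = 10 nM CXCL16 with DMSO and 100% = unstimulated wells without agonist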
# APJ ag: APJ receptor agonism | CHO-K1 APJ PathHunter beta-arrestin, luminescence; 0% DMSO wells, 100% apelin | P35414 | 330,000 compounds, 0.11% hits | activation, % at 20 µM;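 active = activation more than six SD over the plate average, tested at 20 µM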;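 also: 0% = DMSO alone and 100% = apelin-13 at 10 nM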
#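 system = engineered CHO-K1 APJ arrestin reporter cells | input = 1000 cells per well | timing = overnight seeding, 90 min compound at 25 °C, 1 h detection | measured by = enzyme-fragment complementation luminescence | read-out = beta-arrestin recruitment to APJ as agonist activity, luminescent signal | control set = negative DMSO alone, positive Apelin-13 at 10 nM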
# APJ antag: APJ receptor antagonism. P35414. CHO-K1 APJ beta-arrestin complementation, luminescence. inhibition, % at 20 µM. 330,000 compounds, 0.32% hits;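 active = inhibition above about 40% at 20 µM, limit read from the data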;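 also: cells challenged with 10 nM apelin-13 agonist together with compound; plate controls were apelin-13 plus DMSO wells for no effect and DMSO wells lacking apelin-13 for full effect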
# EBI2 conf: confirmation of human EBI2 receptor antagonists. AID 651997. inhibition, % at 5 µM. EBI2 beta-arrestin luminescence, 7a,25-OHC antagonism. shares compounds with EBI2 block. 2,400 compounds, 29% hits;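 active = inhibition of at least 50%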
# EBI2 agonist: activates EBI2, counter-screen for EBI2 antagonists; EBI2-expressing cells, agonist mode, luminescence, 60 min; 0% vehicle, 100% 7α,25-dihydroxycholesterol control; activation, % at 5 µM; shares compounds with EBI2 block; 2,400 tested, under 10 active;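 active = activation of at least 50%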
# bGal cs: beta-galactosidase inhibition counter-screen; shares compounds with EBI2 block; purified beta-galactosidase, luminescent Galacton Star, 15 min; inhibition, % at 5 µM; 2,400 compounds, 1% hits; AID 652176;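 active = replicate-average signal at least 3 plate SD below neutral wells, shown as high inhibition, flagging enzyme-inhibiting false positives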;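 also: 0% = DMSO wells with enzyme and 100% = wells lacking enzyme; higher means stronger loss of beta-gal luminescence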
# Active calls of the source: *; · = no result given. Sampled rows, rich in hits. Any-hit rate of the full collection: about 1.5%.
SMILES,CCR6 antag,iPSC survival up,EBI2 block,CXCR6 inh,APJ ag,APJ antag,EBI2 conf,EBI2 agonist,bGal cs
CCn1c(SCC(=O)NCC2CCCO2)nc2c([nH]c3ccccc32)c1=O (stereo not drawn),7,0,-16,0,-7,-17,·,·,·
O=C1NC(Cc2ccccc2)c2nc3cc(F)c(F)cc3c(=O)n2-c2cc3ccccc3cc21 (stereo not drawn),·,6,44*,4,·,·,19,-2,-10
COC(=O)C1CCN(c2nc3ccccc3nc2C(C#N)C(=O)NCCc2ccccc2)CC1 (stereo not drawn),26,4,67*,10,-5,18,14,-2,-11
COc1ccc(CN(CCNC(=O)CCCCC(=O)NCCN(Cc2ccc(OC)cc2)C(C)C)C(C)C)cc1,7,0,-2,9,-5,-2,·,·,·
O=C(CCCC(=O)OCC(=O)c1ccc(F)cc1)Nc1cc(C(F)(F)F)ccc1Cl,17,0,-6,1,-4,16,·,·,·
O=S(=O)(c1ccc(Oc2ccc(Cl)cc2)nc1)N1CCOCC1,-4,1,52*,-7,5,-9,27,0,-6
COC(=O)C=CC(=NNc1ccccc1)c1ccccc1,25,0,-6,3,·,·,·,·,·
Cc1cc(C)c(NC(=O)COC(=O)c2nc3nccc(C)n3n2)c(Cl)c1,11,0,-5,-2,-5,0,·,·,·
S=c1[nH]nc(C2CCCCC2)n1/N=C/c1ccncc1,8,1,-1,3,-1,-4,·,·,·
O=C([O-])c1cc(-c2ccccc2)cc(-c2ccccc2)[n+]1CCc1ccc(Cl)cc1,5,-1,7,-6,·,·,·,·,·
O=C(c1cccc(N2C(=O)C3C4C=CC(C4)C3C2=O)c1)N1CCN(c2ccccc2F)CC1 (stereo not drawn),6,0,-10,9,-3,13,·,·,·
Cc1ccc(/C=C/C(=O)N2CCC(Cc3ccccc3)CC2)cc1,-4,-1,96*,1,0,-3,86*,2,7
CCn1c(SCC(=O)NNC(=O)c2ccc(OC)cc2)nnc1-c1ccco1,3,2,70*,2,-1,-35,50,2,5
COc1ccc2[nH]c(=O)cc(C(=O)O)c2c1,6,2,-7,0,0,-4,·,·,·
COc1ccc(C(=O)N2CCN(c3ccc(C)cc3C)CC2)cc1OC,8,1,78*,1,-3,-58,53*,1,9
CCOc1ccc(N(CC(=O)NCCSc2ccccn2)S(=O)(=O)c2ccc(Cl)cc2)cc1,11,2,24,16,0,4,·,·,·
C=CCN(C(=O)C1CSC2(C)CCC(=O)N12)c1nc(-c2ccccc2)cs1 (stereo not drawn),11,0,48*,11,0,27,64*,-1,-19
CCCc1nn(-c2ccccc2)c2c1C(c1cccs1)C(C#N)=C(N)O2 (stereo not drawn),-2,4,53*,-3,2,1,60*,-1,-4
CC1(C)NC(=O)N(CC(=O)OCC(=O)NC(=O)c2ccccc2)C1=O,-2,0,-8,7,5,7,·,·,·
CCC(=O)c1ccc(OCC(O)CN2CCN(C(c3ccccc3)c3ccccc3)CC2)cc1 (stereo not drawn),0,-2,75*,11,-2,16,46,3,3
O=C(CSc1ccc([N+](=O)[O-])cc1)Nc1nnc(C2CC2)s1,1,0,0,-4,-3,-6,·,·,·
O=c1cc(CN2CCN(C/C=C/c3ccccc3)CC2)c2cc(O)c(-c3ccccc3)cc2o1,0,-2,-5,1,-1,-11,·,·,·
COc1cc(Br)cc(/C=C/c2ccc3cccc(O)c3n2)c1OC,36,0,32,21,-8,27,·,·,·
CC(=O)c1ccc(OCC(=O)N2CCN(S(=O)(=O)c3ccc(C)cc3C)CC2)cc1,-16,0,65*,-4,-1,-7,29,0,9
CC1(C(=O)Nc2cnc3ccccc3c2)CCN1C(=O)c1ccccc1CCc1ccccc1 (stereo not drawn),·,-2,48*,8,·,·,37,0,-17
SMILES,CCR6 antag,iPSC survival up,EBI2 block,CXCR6 inh,APJ ag,APJ antag,EBI2 conf,EBI2 agonist,bGal cs
COc1cc(/C=C/C(=O)NCC2CCCCC2)cc(OC)c1OC,4,0,52*,10,2,-28,40,-1,-19
CC(C)(C)NC(=O)COC(=O)c1ccc2c(c1)C(=O)N(Cc1ccco1)C2=O,-3,-1,-5,-2,-3,9,·,·,·
c1ccc(Cc2nn3c(COc4ccccc4)nnc3s2)cc1,-4,0,60*,3,-3,-14,40,1,5
COc1cc(/C=N/Nc2ccc([N+](=O)[O-])cc2S(=O)(=O)N2CCOCC2)cc(OC)c1OC,17,2,17,34,-4,23,·,·,·
O=C(c1ccc(Cl)c(Cl)c1)c1cc(-c2ccccn2)c(N2CCOCC2)s1,17,0,65*,-1,0,-4,31,2,3
Cc1nnc(N2CCCC(C(=O)NCc3ccc(OC(C)C)cc3)C2)c2nn(-c3ccccc3)c(C)c12 (stereo not drawn),2,-1,7,9,2,-24,·,·,·
Cc1ccccc1CSCCNC(=O)COc1ccc(Cl)cc1,19,-1,55*,6,-1,-12,45,1,-1
COc1ccc(-c2csc(N(CC(C)C)C(=O)c3ccco3)n2)cc1,19,2,44*,2,-3,-14,31,-1,-13
COc1ccc(C(=O)N2CCN(S(=O)(=O)c3ccc(C)cc3C)CC2)cc1OC,-1,-1,48*,-3,1,13,51*,2,7
COC(=O)/C=C1/SC(=Nc2ccc(C)cc2C)NC1=O,9,-1,72*,3,-2,20,72*,0,3
O=C(/C=C/c1ccccc1)N1CCN(c2c(Cl)cccc2[N+](=O)[O-])CC1,15,4,95*,-4,-2,-2,91*,2,2
COc1ccc(C2c3ccc(O)cc3Oc3ncn4nc(-c5cccnc5)nc4c32)cc1OC (stereo not drawn),13,-1,81*,13,-2,5,55*,-1,9
O=C(NCc1ccc(Cl)cc1)c1cccc(S(=O)(=O)N2CCCC2)c1,16,2,-6,-3,-4,1,·,·,·
